In ChEMBL document CHEMBL1144353 (J Med Chem, 2005):

Legend:
[1] = Equilibrium dissociation constant for Voltage-gated calcium channel alpha2-delta subunit as inhibition of [3H]gabapentin binding to pig brain membranes; parameters: species or system Sus scrofa, Membrane
In short: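 Pig cortical membranes (10-20 µg protein/well) with wheat germ agglutinin SPA beads and 30 nM [3H]gabapentin in 10 mM HEPES/10 mM MgSO4, pH 7.4, incubated overnight (15-24 h) at room temperature, then scintillation counted. Mean ± SEM, N = 4.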

[2] = Inhibition of [3H]leucine uptake into CHO cells; format: functional, cell-based, Cricetulus griseus
In short: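 CHO-K1 monolayers (90-100% confluent) were washed twice for 20 min at 37 °C in Na+-free choline buffer. Cells were then exposed for 2 min at room temperature to 2 µCi/mL L-[3H]leucine with test compound, 10 mM to 300 nM in half-log steps, in duplicate. Controls were no drug and 10 mM L-leucine. Uptake was stopped with cold buffer washes and counted by scintillation. IC50 from nonlinear least-squares regression.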

Rattus norvegicus [3] = test: Plasma levels 2 hours after peroral dosing of 30 mg/kg in rats was determined; format: functional, organism-based; parameters: dose 30 mg/kg
In short: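 Sprague-Dawley rats were given a single 30 mg/kg oral dose. Plasma was sampled 2 h after dosing, with brain levels taken at the same time point, and drug concentration is reported in ng/mL.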

Rattus norvegicus [4] = test: Brain levels 2 hours after peroral dosing of 30 mg/kg in rats was determined; format: functional; details: route oral
In short: (§1)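 Sprague-Dawley rats were dosed orally at 30 mg/kg and sampled at 2 h. Brain and plasma levels were measured in ng/mL, and B/P is the brain-to-plasma ratio.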

Rattus norvegicus [5] = test: Ratio of brain level and plasma level 2 hours after peroral dosing of 30 mg/kg in rats was determined; format: functional, organism-based; parameters: dose 30 mg/kg; in short: as §1
[6] = tested on: System L amino acid transporter (Cricetulus griseus); test: Inhibition of [3H]leucine uptake by L-amino acid transporter system in Chinese hamster ovary cells

| Structure (SMILES) | Ki [1] | IC50 ([2]; Cricetulus griseus, CHO, 2 min) | IC50 ([2]; cho) | further results |
| --- | --- | --- | --- | --- |
| NCC1(C(=O)O)CC12CCC2 (stereo unspecified) | 0.2 µM | > 2490 µM | – | – |
| NCC1(C(=O)O)CC12CCCCC2 (stereo unspecified) | 0.013 µM | > 2490 µM | – | Plasma level (Rattus norvegicus [3]): 7070 ng/mL; Brain level (Rattus norvegicus [4]): 385 ng/mL; B/P (Rattus norvegicus [5]): 0.054; IC50 [6]: > 2490 µM |
| CCCC1(CCC)CC1(CN)C(=O)O (stereo unspecified) | 0.2 µM | > 2490 µM | – | – |
| NCC1(C(=O)O)CC12CCCC2 (stereo unspecified) | 0.023 µM | > 8300 µM | – | – |
| CC(C)CC1CC1(CN)C(=O)O (stereo in doubt; 36) | 0.33 µM | – | > 2490 µM | – |
| CC(C)C[C@H](CN)CC(=O)O [PREGABALIN] | – | – | – | Plasma level (Rattus norvegicus [3]): 19400 ng/mL; IC50 [6]: 158 µM |
| CCC(CC)C1CC1(CN)C(=O)O (stereo in doubt) | 0.63 µM | – | > 2490 µM | – |
| CC(C)C1CC1(CN)C(=O)O (stereo unspecified) | 0.34 µM | > 8300 µM | – | – |
| NCC1(C(=O)O)CC1 | > 10 µM | > 8300 µM | – | – |
| CCC(CC)C1CC1(CN)C(=O)O (stereo in doubt; 12) | 0.56 µM | – | > 8300 µM | – |
| CC(C)CC1CC1(CN)C(=O)O (stereo in doubt) | 0.037 µM | – | > 8300 µM | – |
